Source: article PMC8359310 (British Journal of Clinical Pharmacology, 2020)

Tests used:
[1] = Capmatinib plasma concentrations in DDI and post‐DDI phase; format: in vivo, human; details: 400 mg twice daily
[2] = Estimated maximum luminal concentration in the gut; design: species or system human; details: therapeutic dose 400 mg twice daily; dose/250 mL
[3] = system: MET‐dysregulated advanced solid tumours; test: Antitumour activity by Investigator's assessment per RECIST 1.1; format: in vivo, human
Outline: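 Adults (≥18 years) with refractory MET-dysregulated advanced solid tumours (amplification with gene copy number ≥4 by FISH or qPCR, IHC intensity +3 in ≥50% of tumour cells, or exon 14 deletion mutation). Test compound given orally at 400 mg twice daily, then continued on 21-day cycles. Investigator-read CT every 6 weeks. Patients stopping for other reasons were followed until progression, new therapy or death.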

[4] = target: organic anion transporting polypeptide (OATP) 1B1; details: read-out: Ki for OATP1B1; in vitro; ref data on file; cited from earlier work
[5] = system: breast cancer resistant protein (BCRP); details: in vitro, cited from earlier work
Safety assessments = format: in vivo, human
[6] = one of the capmatinib studies; ref data on file; cited from earlier work
[7] = system: breast cancer resistant protein (BCRP); test: In vitro inhibition of transporter BCRP by capmatinib; format: in vitro ADME; details: 400 mg twice daily
p‐glycoprotein (P‐gp) = details: in vitro, cited from earlier work
[8] = cited from earlier work
OATP1B3 = details: read-out: Ki for OATP1B3; in vitro; ref data on file; cited from earlier work
[9] = regardless of study drug relationship

SMILES: CNC(=O)c1ccc(-c2cnc3ncc(Cc4ccc5ncccc5c4)n3n2)cc1F [capmatinib]
- geometric mean predose concentration ([1]; Cycle 2 Day 1 (post‐DDI phase)): 529 ng/mL
- geometric mean predose concentration ([1]; Day 22 (DDI phase)): 407 ng/mL
- concentration at 2 h ([1]; human, oral): 3.96 µg/mL
- estimated maximum luminal concentration in the gut [2]: approximately 3880 μM
- Best overall response: Progressive disease (PD) ([3]; all patients n = 32): 17 (53.1) n (%)
- Best overall response: Unknown ([3]; all patients n = 32): 7 (21.9) n (%)
- complete response (CR) or partial response (PR) ([3]; all patients n = 32): No patient
- disease control rate (CR + PR + SD) ([3]; in vivo): 25%
- patients with PD as best overall response ([3]; in vivo): 53.1%
- patients with stable disease as best overall response ([3]; in vivo): 25%
- patients with unknown response ([3]; in vivo): 21.9%
- Ki [4]: 5.1 µM
- IC50 ([5]; read-out: IC50 for inhibition of BCRP): 16.4 µM
- Ki ([5]; read-out: Ki for BCRP, ref data on file): 8.2 µM
- patients with AEs leading to study drug discontinuation (Safety assessments; all events grade 3/4): 9.4%
- patients with treatment‐related AEs (Safety assessments; all grades): 78.1%
- treatment‐related asthenia, patients (Safety assessments; all grades): 18.8%
- treatment‐related dyspepsia, patients (Safety assessments; all grades): 15.6%
- treatment‐related nausea, patients (Safety assessments; all grades): 34.4%
- treatment‐related peripheral oedema, patients (Safety assessments; all grades): 12.5%
- treatment‐related vomiting, patients (Safety assessments; all grades): 34.4%
- nausea leading to dose adjustment or dose interruption, patients (Safety assessments; both Grade ≤2): 6.3%
- alterations in the electrocardiograph (Safety assessments; in vivo): No clinically relevant alterations
- on‐treatment deaths (Safety assessments; in vivo): 18.8%
- on‐treatment deaths due to AE (respiratory tract infection) (Safety assessments; in vivo): 3.1%
- on‐treatment deaths due to AEs with disease progression as contributing reason (Safety assessments; in vivo): 9.4%
- on‐treatment deaths due to disease progression (Safety assessments; in vivo): 6.3%
- other treatment‐related SAEs: anaemia, abdominal pain and malaise, each (Safety assessments; in vivo): 1 patient
- patients who died during the study (Safety assessments; in vivo): 25.0%
- patients with AEs requiring dose adjustment or study drug interruption (Safety assessments; in vivo): 40.6%
- patients with treatment‐related Grade 3/4 AEs (Safety assessments; in vivo): 25.0%
- patients with treatment‐related SAEs (Safety assessments; in vivo): 12.5%
- treatment‐related Grade 3/4 vomiting, patients (Safety assessments; in vivo): 6.3%
- treatment‐related SAE vomiting, patients (Safety assessments; in vivo): 9.4%
- Abdominal pain upper, Grade 3/4 (Safety assessments; [9]): 0 n (%)
- Abdominal pain upper, all grades (Safety assessments; [9]): 4 (12.5) n (%)
- Abdominal pain, Grade 3/4 (Safety assessments; [9]): 1 (3.1) n (%)
- Abdominal pain, all grades (Safety assessments; [9]): 3 (9.4) n (%)
- Anaemia, Grade 3/4 (Safety assessments; [9]): 3 (9.4) n (%)
- Anaemia, all grades (Safety assessments; [9]): 7 (21.9) n (%)
- Asthenia, Grade 3/4 (Safety assessments; [9]): 2 (6.3) n (%)
- Asthenia, all grades (Safety assessments; [9]): 14 (43.8) n (%)
- Back pain, Grade 3/4 (Safety assessments; [9]): 1 (3.1) n (%)
- Back pain, all grades (Safety assessments; [9]): 6 (18.8) n (%)
- Blood albumin decreased, Grade 3/4 (Safety assessments; [9]): 1 (3.1) n (%)
- Blood albumin decreased, all grades (Safety assessments; [9]): 2 (6.3) n (%)
- Candida infection, Grade 3/4 (Safety assessments; [9]): 0 n (%)
- Candida infection, all grades (Safety assessments; [9]): 2 (6.3) n (%)
- Constipation, Grade 3/4 (Safety assessments; [9]): 0 n (%)
- Constipation, all grades (Safety assessments; [9]): 13 (40.6) n (%)
- Cough, Grade 3/4 (Safety assessments; [9]): 0 n (%)
- Cough, all grades (Safety assessments; [9]): 5 (15.6) n (%)
- Decreased appetite, Grade 3/4 (Safety assessments; [9]): 1 (3.1) n (%)
- Decreased appetite, all grades (Safety assessments; [9]): 7 (21.9) n (%)
- Depression, Grade 3/4 (Safety assessments; [9]): 0 n (%)
- Depression, all grades (Safety assessments; [9]): 2 (6.3) n (%)
- Diarrhoea, Grade 3/4 (Safety assessments; [9]): 1 (3.1) n (%)
- Diarrhoea, all grades (Safety assessments; [9]): 6 (18.8) n (%)
- Dyspepsia, Grade 3/4 (Safety assessments; [9]): 0 n (%)
- Dyspepsia, all grades (Safety assessments; [9]): 7 (21.9) n (%)
- Dyspnoea, Grade 3/4 (Safety assessments; [9]): 2 (6.3) n (%)
- Dyspnoea, all grades (Safety assessments; [9]): 6 (18.8) n (%)
- Fatigue, Grade 3/4 (Safety assessments; [9]): 0 n (%)
- Fatigue, all grades (Safety assessments; [9]): 4 (12.5) n (%)
- Headache, Grade 3/4 (Safety assessments; [9]): 0 n (%)
- Headache, all grades (Safety assessments; [9]): 2 (6.3) n (%)
- Hypotension, Grade 3/4 (Safety assessments; [9]): 1 (3.1) n (%)
- Hypotension, all grades (Safety assessments; [9]): 2 (6.3) n (%)
- Increased blood bilirubin, Grade 3/4 (Safety assessments; [9]): 1 (3.1) n (%)
- Increased blood bilirubin, all grades (Safety assessments; [9]): 5 (15.6) n (%)
- Lymphocyte count decreased, Grade 3/4 (Safety assessments; [9]): 1 (3.1) n (%)
- Lymphocyte count decreased, all grades (Safety assessments; [9]): 2 (6.3) n (%)
- Nausea, Grade 3/4 (Safety assessments; [9]): 2 (6.3) n (%)
- Nausea, all grades (Safety assessments; [9]): 18 (56.3) n (%)
- Oedema peripheral, Grade 3/4 (Safety assessments; [9]): 0 n (%)
- Oedema peripheral, all grades (Safety assessments; [9]): 9 (28.1) n (%)
- Pulmonary embolism, Grade 3/4 (Safety assessments; [9]): 3 (9.4) n (%)
- Pulmonary embolism, all grades (Safety assessments; [9]): 3 (9.4) n (%)
- Pyrexia, Grade 3/4 (Safety assessments; [9]): 1 (3.1) n (%)
- Pyrexia, all grades (Safety assessments; [9]): 8 (25.0) n (%)
- Rash, Grade 3/4 (Safety assessments; [9]): 0 n (%)
- Rash, all grades (Safety assessments; [9]): 2 (6.3) n (%)
- Respiratory tract infection, Grade 3/4 (Safety assessments; [9]): 1 (3.1) n (%)
- Respiratory tract infection, all grades (Safety assessments; [9]): 5 (15.6) n (%)
- Total adverse events, Grade 3/4 (Safety assessments; [9]): 18 (56.3) n (%)
- Total adverse events, all grades (Safety assessments; [9]): 32 (100) n (%)
- Urinary tract infection, Grade 3/4 (Safety assessments; [9]): 0 n (%)
- Urinary tract infection, all grades (Safety assessments; [9]): 3 (9.4) n (%)
- Vertigo, Grade 3/4 (Safety assessments; [9]): 0 n (%)
- Vertigo, all grades (Safety assessments; [9]): 2 (6.3) n (%)
- Vitamin K decreased, Grade 3/4 (Safety assessments; [9]): 1 (3.1) n (%)
- Vitamin K decreased, all grades (Safety assessments; [9]): 3 (9.4) n (%)
- Vomiting, Grade 3/4 (Safety assessments; [9]): 2 (6.3) n (%)
- Vomiting, all grades (Safety assessments; [9]): 13 (40.6) n (%)
- Weight decreased, Grade 3/4 (Safety assessments; [9]): 0 n (%)
- Weight decreased, all grades (Safety assessments; [9]): 2 (6.3) n (%)
- anaemia, Grade 3/4, patients (Safety assessments; [9]): 9.4%
- anaemia, all grades, patients (Safety assessments; [9]): 21.9%
- asthenia, Grade 3/4, patients (Safety assessments; [9]): 6.3%
- asthenia, all grades, patients (Safety assessments; [9]): 43.8%
- constipation, all grades, patients (Safety assessments; [9]): 40.6%
- decreased appetite, all grades, patients (Safety assessments; [9]): 21.9%
- dyspepsia, all grades, patients (Safety assessments; [9]): 21.9%
- dyspnoea, Grade 3/4, patients (Safety assessments; [9]): 6.3%
- nausea, Grade 3/4, patients (Safety assessments; [9]): 6.3%
- nausea, all grades, patients (Safety assessments; [9]): 56.3%
- patients with Grade 3/4 AEs (Safety assessments; [9]): 56.3%
- patients with Grade 3/4 SAEs (Safety assessments; [9]): 40.6%
- patients with SAEs of any grade (Safety assessments; [9]): 53.1%
- peripheral oedema, all grades, patients (Safety assessments; [9]): 28.1%
- pulmonary embolism, Grade 3/4, patients (Safety assessments; [9]): 9.4%
- pyrexia, all grades, patients (Safety assessments; [9]): 25%
- vomiting, Grade 3/4, patients (Safety assessments; [9]): 6.3%
- vomiting, all grades, patients (Safety assessments; [9]): 40.6%
- enrolled patients who experienced at least 1 AE (Safety assessments; regardless of study drug relationship, 32 enrolled): 32 patients
- serum creatinine change (Safety assessments; some subjects, none clinically relevant or reported as AE): low‐grade creatinine increase
- cystatin C level following capmatinib treatment [6]: No change
- maximum luminal gut concentration relative to Ki for BCRP [7]: > 300 fold
- IC50 (p‐glycoprotein (P‐gp); read-out: IC50 for inhibition of P‐gp): 12 µM
- Ki (p‐glycoprotein (P‐gp); read-out: Ki for P‐gp, ref data on file): 12 µM
- steady state expected to be reached by ([8]; consecutive twice daily dosing): ≤ 3 days
- time to maximum plasma concentration (Tmax) ([8]; oral administration): 1 to 2 h
- Ki (OATP1B3): 5.2 µM
